Assay results reported in PubChem BioAssay AID651938 (NMMLSC, 2012).

Target: Fluorogen activating protein scFv HL1.1-TO1 (AM2.2, synthetic construct)
Experiment: competition with TO1-2p for soluble AM2.2 – biochemical, soluble FAP, fluorescence competition, artefact control for beta2AR internalization ligand project, dose response (AID 651938)
Conditions: Soluble FAP AM2.2 with TO1-2p fluorogen
Method in brief: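 System: soluble purified FAP AM2.2. Medium: cPBS buffer. Compound: serial dilution series, water-diluted DMSO stocks.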

CN(CC(=O)N1CCN(c2ccccn2)CC1)S(=O)(=O)c1ccc(Cl)cc1
EC50: 2.73 µM

Cc1ccc(S(=O)(=O)N(C)CC(=O)N2CCN(c3ccccn3)CC2)cc1
EC50: 19.8 µM
